From ChEMBL document CHEMBL3352507, “Preparation and antimalarial activity of a novel class of carbohydrate-derived, fused thiochromans” (Eur J Med Chem, 2014)
pIC50: −log10 of the molar value.

Experiments:
[1] = tested on: Plasmodium falciparum; assay: Antimalarial activity against Plasmodium falciparum 3D7 after 48 hrs by parasite lactate dehydrogenase assay; type: functional, organism-based; conditions: 3D7, 48 h
Summary of the method: (§1)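 Parasite survival read by parasite lactate dehydrogenase (pLDH) assay. Single-concentration prescreen at […]; compounds with 0–15% survival were taken to dose–response. Ten three-fold serial dilutions in triplicate, incubated 48 h in a gassed airtight box, developed with NBT/PES. IC50 from sigmoidal curve of % survival relative to control against log concentration.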

[2] = tested on: Plasmodium falciparum; assay: Antimalarial activity against Plasmodium falciparum FCR3 after 48 hrs by parasite lactate dehydrogenase assay; type: functional, organism-based; conditions: FCR3, 48 h; summary of the method: as §1
[3] = Cytotoxicity against human WI38 cells after 48 hrs by SRB assay; type: cell-based; conditions: WI-38, 48 h
Summary of the method: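 WI-38 human fetal lung fibroblasts (passages 21–50) in EMEM with 10% FBS, 2 mM L-glutamine and gentamicin, at 37 °C and 5% CO2. Seeded at 10 000 cells/well, grown 24 h, then given compound in DMSO diluted in medium to 5 concentrations for 48 h. Cells were fixed with cold 50% TCA and stained with SRB, and dye was read at 540 nm. IC50 by non-linear regression against untreated controls.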

[4] = Cytotoxicity against human WI38 cells assessed as cell viability at 10 uM after 48 hrs by SRB assay; type: cell-based, WI-38; conditions: read-out: Activity
Summary of the method: (§2)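 WI-38 fibroblasts (passages 21–50) were seeded at 10 000 cells/well for 24 h, then exposed for 48 h to compound dissolved in DMSO and diluted in medium. Viable cells were fixed with cold 50% trichloroacetic acid and stained with sulforhodamine B. Bound dye was extracted with 10 mM Tris base and read at 540 nm. Viability relative to drug-free cells.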

[5] = Cytotoxicity against human WI38 cells assessed as cell viability at 0.1 uM after 48 hrs by SRB assay; type: cell-based, WI-38; conditions: read-out: Activity; summary of the method: as §2
[6] = Cytotoxicity against human WI38 cells assessed as cell viability at 0.01 uM after 48 hrs by SRB assay; type: cell-based, WI-38; conditions: read-out: Activity; summary of the method: as §2
[7] = Cytotoxicity against human WI38 cells assessed as cell viability at 1 uM after 48 hrs by SRB assay; type: cell-based, WI-38; conditions: read-out: Activity; summary of the method: as §2
[8] = Cytotoxicity against human WI38 cells assessed as cell viability at 100 uM after 48 hrs by SRB assay; type: cell-based, WI-38; conditions: read-out: Activity; summary of the method: as §2

| Compound | pIC50 [1] | pIC50 [2] | pIC50 [3] | viability at 48 h, 10 µM [4] | viability at 48 h, 0.1 µM [5] | viability at 48 h, 0.01 µM [6] | viability at 48 h, 1 µM [7] | viability at 48 h, 100 µM [8] |
| --- | --- | --- | --- | --- | --- | --- | --- | --- |
| CC(C)(C)c1ccc2c(c1)[C@H]1O[C@H](COCc3ccccc3)[C@@H](OCc3ccccc3)[C@H](OCc3ccccc3)[C@H]1CS2 | < 4.00 | < 4.00 |  |  |  |  |  |  |
| CC(=O)OC[C@H]1O[C@@H]2c3cc(C(C)(C)C)ccc3SC[C@@H]2[C@@H](OC(C)=O)[C@@H]1OC(C)=O | < 4.00 | < 4.00 |  |  |  |  |  |  |
| CC(C)(C)c1ccc2c(c1)[C@H]1O[C@H](CO)[C@@H](O)[C@H](O)[C@H]1CS2 | < 4.00 | < 4.00 |  |  |  |  |  |  |
| [O-][S@@+]1C[C@@H]2[C@@H](OCc3ccccc3)[C@H](OCc3ccccc3)[C@@H](COCc3ccccc3)O[C@@H]2c2ccccc21 | < 4.00 | 4.99 | < 4.00 |  |  |  |  |  |
| Cc1cccc2c1[S@@+]([O-])C[C@@H]1[C@@H](OCc3ccccc3)[C@H](OCc3ccccc3)[C@@H](COCc3ccccc3)O[C@H]21 | 5.38 | 5.56 | < 4.00 | 84.7% | 99.5% | 102% | 99.2% | 67.1% |
| [O-][S@+]1C[C@@H]2[C@@H](OCc3ccccc3)[C@H](OCc3ccccc3)[C@@H](COCc3ccccc3)O[C@@H]2c2ccccc21 | < 4.00 | < 4.00 |  |  |  |  |  |  |
| Cc1ccc2c(c1)[C@H]1O[C@H](COCc3ccccc3)[C@@H](OCc3ccccc3)[C@H](OCc3ccccc3)[C@H]1C[S@@+]2[O-] | 5.59 | 5.54 | < 4.00 | 92.6% | 101% | 101% | 100% | 70.3% |
| COc1ccc2c(c1)[C@H]1O[C@H](COCc3ccccc3)[C@@H](OCc3ccccc3)[C@H](OCc3ccccc3)[C@H]1C[S@@+]2[O-] | 5.66 | 5.68 | 5.06 | 55.4% | 98% | 97.4% | 97.2% | 27.2% |
| CC(C)(C)c1ccc2c(c1)[C@H]1O[C@H](COCc3ccccc3)[C@@H](OCc3ccccc3)[C@H](OCc3ccccc3)[C@H]1C[S@@+]2[O-] | 5.88 | 6.48 | < 4.00 | 86.9% | 98.8% | 100% | 97.1% | 60.2% |
| Cc1cccc2c1[S@+]([O-])C[C@@H]1[C@@H](OCc3ccccc3)[C@H](OCc3ccccc3)[C@@H](COCc3ccccc3)O[C@H]21 | 5.20 | 5.36 | < 4.00 | 88.2% | 99.3% | 101% | 95.5% | 52.5% |
| CC(=O)OC[C@H]1O[C@@H]2c3cc(C(C)(C)C)ccc3S(=O)(=O)C[C@@H]2[C@@H](OC(C)=O)[C@@H]1OC(C)=O | < 4.00 | < 4.00 |  |  |  |  |  |  |
| CC(C)(C)c1ccc2c(c1)[C@H]1O[C@H](CO)[C@@H](O)[C@H](O)[C@H]1CS2(=O)=O | < 4.00 | < 4.00 |  |  |  |  |  |  |

Now from value to compound, other results behind:

| pIC50 [1] | pIC50 [2] | Compound | pIC50 [3] | viability at 48 h, 10 µM [4] | viability at 48 h, 0.1 µM [5] | viability at 48 h, 0.01 µM [6] | viability at 48 h, 1 µM [7] | viability at 48 h, 100 µM [8] |
| --- | --- | --- | --- | --- | --- | --- | --- | --- |
| < 4.00 | 5.15 | c1ccc(COC[C@H]2O[C@@H]3c4c(ccc5ccccc45)SC[C@@H]3[C@@H](OCc3ccccc3)[C@@H]2OCc2ccccc2)cc1 | < 4.00 |  |  |  |  |  |
| 5.45 | 6.28 | [O-][S@@+]1C[C@@H]2[C@@H](OCc3ccccc3)[C@H](OCc3ccccc3)[C@@H](COCc3ccccc3)O[C@@H]2c2c1ccc1ccccc21 | < 4.00 | 93.7% | 92.5% | 96% | 96% | 89% |
| 5.59 | 5.66 | [O-][S@+]1C[C@@H]2[C@@H](OCc3ccccc3)[C@H](OCc3ccccc3)[C@@H](COCc3ccccc3)O[C@@H]2c2c1ccc1ccccc21 | < 4.00 | 94.5% | 98.5% | 101% | 96.7% | 79.4% |
| < 4.00 | 5.40 | O=S1(=O)C[C@@H]2[C@@H](OCc3ccccc3)[C@H](OCc3ccccc3)[C@@H](COCc3ccccc3)O[C@@H]2c2ccccc21 | < 4.00 | 92.4% | 97% | 97.8% | 97% | 67.8% |
| 5.63 | 5.71 | Cc1ccc2c(c1)[C@H]1O[C@H](COCc3ccccc3)[C@@H](OCc3ccccc3)[C@H](OCc3ccccc3)[C@H]1CS2(=O)=O | < 4.00 | 91.7% | 95.7% | 99.5% | 94.6% | 68.5% |
| 5.74 | 5.77 | COc1ccc2c(c1)[C@H]1O[C@H](COCc3ccccc3)[C@@H](OCc3ccccc3)[C@H](OCc3ccccc3)[C@H]1CS2(=O)=O | < 4.00 |  |  |  |  |  |
| 6.41 | 6.55 | CC(C)(C)c1ccc2c(c1)[C@H]1O[C@H](COCc3ccccc3)[C@@H](OCc3ccccc3)[C@H](OCc3ccccc3)[C@H]1CS2(=O)=O | < 4.00 | 91% | 96.3% | 96.7% | 92.7% | 71.7% |
| 5.63 | 5.79 | Cc1cccc2c1S(=O)(=O)C[C@@H]1[C@@H](OCc3ccccc3)[C@H](OCc3ccccc3)[C@@H](COCc3ccccc3)O[C@H]21 | < 4.00 |  |  |  |  |  |
| 5.68 | 5.42 | O=S1(=O)C[C@@H]2[C@@H](OCc3ccccc3)[C@H](OCc3ccccc3)[C@@H](COCc3ccccc3)O[C@@H]2c2c1ccc1ccccc21 | < 4.00 |  |  |  |  |  |
| 5.38 | 5.49 | O=S1(=O)C[C@@H]2[C@@H](OCc3ccccc3)[C@H](OCc3ccccc3)[C@@H](COCc3ccccc3)O[C@H]2c2ccccc21 | < 4.00 |  |  |  |  |  |
| 5.63 | 5.77 | Cc1ccc2c(c1)[C@@H]1O[C@H](COCc3ccccc3)[C@@H](OCc3ccccc3)[C@H](OCc3ccccc3)[C@H]1CS2(=O)=O | < 4.00 |  |  |  |  |  |
| 5.60 | 5.71 | COc1ccc2c(c1)[C@@H]1O[C@H](COCc3ccccc3)[C@@H](OCc3ccccc3)[C@H](OCc3ccccc3)[C@H]1CS2(=O)=O | < 4.00 |  |  |  |  |  |
| < 4.00 | 6.15 | CC(C)(C)c1ccc2c(c1)[C@@H]1O[C@H](COCc3ccccc3)[C@@H](OCc3ccccc3)[C@H](OCc3ccccc3)[C@H]1CS2(=O)=O | < 4.00 |  |  |  |  |  |
| 5.47 | 5.67 | Cc1cccc2c1S(=O)(=O)C[C@@H]1[C@@H](OCc3ccccc3)[C@H](OCc3ccccc3)[C@@H](COCc3ccccc3)O[C@@H]21 | < 4.00 |  |  |  |  |  |
| < 4.00 | < 4.00 | O=S1(=O)C[C@@H]2[C@@H](OCc3ccccc3)[C@H](OCc3ccccc3)[C@@H](COCc3ccccc3)O[C@H]2c2c1ccc1ccccc21 |  |  |  |  |  |  |
